Data published in ChEMBL document CHEMBL1932986, “Synthesis and in vitro antimycobacterial activity of compounds derived from (R)- and (S)-2-amino-1-butanol - The crucial role of the configuration” (Eur J Med Chem, 2012).

What was measured:
Assay type in all cases: functional
[1] = test system: Acinetobacter johnsonii; test: Antibacterial activity against Acinetobacter johnsonii ATCC 17909 at 1 mg/ml after 24 hrs by agar diffusion test; details: ATCC 17909, 24 h, read-out: DIZ
Procedure, shortened: (§1)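 Agar diffusion: wells in agar filled with […] DMSO solution of compound at various concentrations; diameter of clear zone around application point measured. Bacteria grown 24 h at 37 °C on nutrient agar. Compounds first screened at 50 mg/ml; those active then tested at lower concentrations. Bracketed value = lowest concentration (mg/ml) giving zone >11 mm, reported only if activity retained at ≤1.25 mg/ml.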

[2] = test system: Acinetobacter johnsonii; test: Antibacterial activity against Acinetobacter johnsonii ATCC 17909 at 5 mg/ml after 24 hrs by agar diffusion test; details: ATCC 17909, 24 h, read-out: DIZ; procedure, shortened: as §1
[3] = test system: Bacillus; test: Antibacterial activity against Bacillus idosus B 241 at 25 mg/ml after 24 hrs by agar diffusion test; details: B 241, 24 h, read-out: DIZ; procedure, shortened: as §1
[4] = test system: Acinetobacter johnsonii; test: Antibacterial activity against Acinetobacter johnsonii ATCC 17909 at 25 mg/ml after 24 hrs by agar diffusion test; details: ATCC 17909, 24 h, read-out: DIZ; procedure, shortened: as §1
[5] = test system: Micrococcus luteus; test: Antibacterial activity against Micrococcus luteus ATCC 9631 at 5 mg/ml after 24 hrs by agar diffusion test; details: ATCC 9631, 24 h, read-out: DIZ; procedure, shortened: as §1
[6] = test system: Priestia megaterium; test: Antibacterial activity against Bacillus megaterium NRRL 1353895 at 25 mg/ml after 24 hrs by agar diffusion test; details: NRRL 1353895, 24 h, read-out: DIZ; procedure, shortened: as §1
[7] = test system: Escherichia coli; test: Antibacterial activity against Escherichia coli ATCC 8739 at 1 mg/ml after 24 hrs by agar diffusion test; details: ATCC 8739, 24 h, read-out: DIZ; procedure, shortened: as §1
[8] = test system: Priestia megaterium; test: Antibacterial activity against Bacillus megaterium NRRL 1353895 at 1 mg/ml after 24 hrs by agar diffusion test; details: NRRL 1353895, 24 h, read-out: DIZ; procedure, shortened: as §1
[9] = test system: Bacillus cereus; test: Antibacterial activity against Bacillus cereus ATCC 11778 at 1 mg/ml after 24 hrs by agar diffusion test; details: ATCC 11778, 24 h, read-out: DIZ; procedure, shortened: as §1
[10] = test system: Bacillus cereus; test: Antibacterial activity against Bacillus cereus ATCC 11778 at 25 mg/ml after 24 hrs by agar diffusion test; details: ATCC 11778, 24 h, read-out: DIZ; procedure, shortened: as §1
[11] = test system: Micrococcus luteus; test: Antibacterial activity against Micrococcus luteus ATCC 9631 at 25 mg/ml after 24 hrs by agar diffusion test; details: ATCC 9631, 24 h, read-out: DIZ; procedure, shortened: as §1
[12] = test system: Micrococcus luteus; test: Antibacterial activity against Sarcina lutea ATCC 9341 at 5 mg/ml after 24 hrs by agar diffusion test; details: ATCC 9341, 24 h, read-out: DIZ
Procedure, shortened: (§2)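 Agar diffusion: bacteria grown 24 h at 37 °C on nutrient agar. Wells in the agar are filled with […] of compound solution in DMSO at various concentrations. The diameter of the clear zone around the application point is measured. Bracketed values give the lowest concentration (mg/ml) that produces a zone >11 mm. A first screen is run at 50 mg/ml.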

[13] = test system: Escherichia coli; test: Antibacterial activity against Escherichia coli ATCC 8739 at 25 mg/ml after 24 hrs by agar diffusion test; details: ATCC 8739, 24 h, read-out: DIZ; procedure, shortened: as §1
[14] = test system: Micrococcus luteus; test: Antibacterial activity against Sarcina lutea ATCC 9341 at 25 mg/ml after 24 hrs by agar diffusion test; details: ATCC 9341, 24 h, read-out: DIZ; procedure, shortened: as §2
[15] = test system: Bacillus; test: Antibacterial activity against Bacillus idosus B 241 at 1 mg/ml after 24 hrs by agar diffusion test; details: B 241, 24 h, read-out: DIZ; procedure, shortened: as §1
[16] = test system: Staphylococcus aureus; test: Antibacterial activity against Staphylococcus aureus NRRL B 313 at 25 mg/ml after 24 hrs by agar diffusion test; details: NRRL B 313, 24 h, read-out: DIZ; procedure, shortened: as §2
[17] = test system: Priestia megaterium; test: Antibacterial activity against Bacillus megaterium NRRL 1353895 at 5 mg/ml after 24 hrs by agar diffusion test; details: NRRL 1353895, 24 h, read-out: DIZ; procedure, shortened: as §1
[18] = test system: Staphylococcus aureus; test: Antibacterial activity against Staphylococcus aureus NRRL B 313 at 5 mg/ml after 24 hrs by agar diffusion test; details: NRRL B 313, 24 h, read-out: DIZ; procedure, shortened: as §2
[19] = test system: Staphylococcus aureus; test: Antibacterial activity against Staphylococcus aureus NRRL B 313 at 1 mg/ml after 24 hrs by agar diffusion test; details: NRRL B 313, 24 h, read-out: DIZ
Procedure, shortened: (§3)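 Agar diffusion: bacteria grown 24 h at 37 °C on nutrient agar; wells cut in the seeded agar are filled with compound solution in DMSO. Read-out is the diameter of the clear zone around the application point.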

[20] = test system: Bacillus subtilis; test: Antibacterial activity against Bacillus subtilis ATCC 6633 at 25 mg/ml after 24 hrs by agar diffusion test; details: ATCC 6633, 24 h, read-out: DIZ; procedure, shortened: as §1
[21] = test system: Bacillus; test: Antibacterial activity against Bacillus idosus B 241 at 5 mg/ml after 24 hrs by agar diffusion test; details: B 241, 24 h, read-out: DIZ; procedure, shortened: as §1
[22] = test system: Bacillus mycoides; test: Antibacterial activity against Bacillus mycoides DSMZ 274 at 1 mg/ml after 24 hrs by agar diffusion test; details: DSMZ 274, 24 h, read-out: DIZ; procedure, shortened: as §1
[23] = test system: Bacillus subtilis; test: Antibacterial activity against Bacillus subtilis ATCC 6633 at 5 mg/ml after 24 hrs by agar diffusion test; details: ATCC 6633, 24 h, read-out: DIZ; procedure, shortened: as §3
[24] = test system: Bacillus mycoides; test: Antibacterial activity against Bacillus mycoides DSMZ 274 at 25 mg/ml after 24 hrs by agar diffusion test; details: DSMZ 274, 24 h, read-out: DIZ; procedure, shortened: as §1
[25] = test system: Bacillus subtilis; test: Antibacterial activity against Bacillus subtilis ATCC 6633 at 1 mg/ml after 24 hrs by agar diffusion test; details: ATCC 6633, 24 h, read-out: DIZ; procedure, shortened: as §1
[26] = test system: Bacillus mycoides; test: Antibacterial activity against Bacillus mycoides DSMZ 274 at 5 mg/ml after 24 hrs by agar diffusion test; details: DSMZ 274, 24 h, read-out: DIZ; procedure, shortened: as §1
[27] = test system: Micrococcus luteus; test: Antibacterial activity against Sarcina lutea ATCC 9341 at 1 mg/ml after 24 hrs by agar diffusion test; details: ATCC 9341, 24 h, read-out: DIZ; procedure, shortened: as §1
[28] = test system: Bacillus cereus; test: Antibacterial activity against Bacillus cereus ATCC 11778 at 5 mg/ml after 24 hrs by agar diffusion test; details: ATCC 11778, 24 h, read-out: DIZ; procedure, shortened: as §1
[29] = test system: Escherichia coli; test: Antibacterial activity against Escherichia coli ATCC 8739 at 5 mg/ml after 24 hrs by agar diffusion test; details: ATCC 8739, 24 h, read-out: DIZ; procedure, shortened: as §1
[30] = test system: Micrococcus luteus; test: Antibacterial activity against Micrococcus luteus ATCC 9631 at 1 mg/ml after 24 hrs by agar diffusion test; details: ATCC 9631, 24 h, read-out: DIZ; procedure, shortened: as §1

Work on `CN[C@@H]1[C@H](O[C@H]2[C@H](O[C@H]3[C@H](O)[C@@H](O)[C@H](N=C(N)N)[C@@H](O)[C@@H]3N=C(N)N)O[C@@H](C)[C@]2(O)C=O)O[C@@H](CO)[C@H](O)[C@H]1O` [STREPTOMYCIN] yielded a zone of inhibition at 1000 µg/mL [1] of 20 mm, a zone of inhibition at 5000 µg/mL [2] of 24 mm and a zone of inhibition at 25000 µg/mL [3] of 30 mm. It also gave a zone of inhibition at 25000 µg/mL [4] of 30 mm, a zone of inhibition at 5000 µg/mL [5] of 25 mm and a zone of inhibition at 25000 µg/mL [6] of 30 mm. It also gave a zone of inhibition at 1000 µg/mL [7] of 23 mm, a zone of inhibition at 1000 µg/mL [8] of 20 mm and a zone of inhibition at 1000 µg/mL [9] of 23 mm. The zone of inhibition at 25000 µg/mL [10] was 30 mm, the zone of inhibition at 25000 µg/mL [11] was 30 mm and the zone of inhibition at 5000 µg/mL [12] was 22 mm. For the same compound, the zone of inhibition at 25000 µg/mL [13] was 35 mm, the zone of inhibition at 25000 µg/mL [14] was 27 mm and the zone of inhibition at 1000 µg/mL [15] was 21 mm. For the same compound, the zone of inhibition at 25000 µg/mL [16] was 32 mm, the zone of inhibition at 5000 µg/mL [17] was 25 mm and the zone of inhibition at 5000 µg/mL [18] was 26 mm. For the same compound, the zone of inhibition at 1000 µg/mL [19] was 20 mm, the zone of inhibition at 25000 µg/mL [20] was 35 mm and the zone of inhibition at 5000 µg/mL [21] was 27 mm. For the same compound, the zone of inhibition at 1000 µg/mL [22] was 25 mm, the zone of inhibition at 5000 µg/mL [23] was 30 mm and the zone of inhibition at 25000 µg/mL [24] was 35 mm. For the same compound, the zone of inhibition at 1000 µg/mL [25] was 25 mm, the zone of inhibition at 5000 µg/mL [26] was 30 mm and the zone of inhibition at 1000 µg/mL [27] was 19 mm. It also gave a zone of inhibition at 5000 µg/mL [28] of 28 mm, a zone of inhibition at 5000 µg/mL [29] of 26 mm and a zone of inhibition at 1000 µg/mL [30] of 20 mm.
